Data set [1] concerns Notch processing by γ-secretase. As to the kind of experiment: Notch processing in H4-APP751 cells transfected with the NΔE construct. Format: cell-based, human. To be noted: 24hrs, 22d 10 μM and 1 μM, DAPT 300 nM and 100 nM. The method, boiled down: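 H4 human neuroglioma cells stably overexpressing human APP751 were transfected with an […] Myc-tagged NΔE Notch construct. They were then treated with the test compound, a reference γ-secretase inhibitor or vehicle for 24 h and harvested 48 h post-transfection. Western blots were probed with anti-Myc antibody to detect NΔE and NICD, with β-actin as loading control.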

Data set [2] in a line: Pharmacokinetic evaluation after single iv and po administration. Format: in vivo, male CD-1 mice. To be noted: for Fraction of oral dose absorbed / Share of absorbed dose metabolized during the first-pass: mice, po; for Fraction of oral dose absorbed: accounting for first-pass effects; for Share of absorbed dose metabolized during the first-pass: assuming hepatic elimination.

Data set [3] in a line: Kinetic aqueous solubility by UV/Vis absorbance in PBS buffer. Format: physicochemical. To be noted: pH 7.4, PBS buffer.
Data set [4] deals with Aβ38, Aβ40, Aβ42 and total Aβ peptide levels in SHSY5Y-APP cells. Description: Meso Scale multiplex assay of Aβ peptides in SHSY5Y-APP cells. Format: cell-based, human. To be noted: concentration response. Summed up: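 Human SH-SY5Y neuroblastoma cells stably overexpressing wild-type human APP751 were exposed to the test compound at a range of concentrations. Aβ38, Aβ40, Aβ42 and total Aβ in the samples were measured by Meso Scale Sector 6000 multiplex assay. Plates were read on an MSD SECTOR Imager after read buffer was added, and peptide concentrations were back-fitted from their respective standard curves.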

The test system of data set [5] is plasma Aβ38, Aβ40 and Aβ42 levels. As to the kind of experiment: Pharmacodynamic study using J20 mice. To be noted: daily oral, 3-day treatment; for Effect on plasma Aβ42 and Aβ40: 25, 50 and 100 mg/kg; for Effect on Aβ38 levels: plasma. Format: in vivo, female J20 mice. Summed up:
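Female J20 transgenic mice (5–6 months old, n=5/dose) received the test compound or vehicle (5% NMP/95% PEG300) by oral gavage once daily for three days. Animals were killed 4 h after the day-3 dose, and plasma and brain were collected. Aβ38, Aβ40 and Aβ42 were quantified with Meso Scale multiplex kits, and data were analysed as mean ± SEM with ANOVA.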

The test system of data set [6] is Aβ42 levels (γ-secretase modulation) in SHSY5Y-APP cells. As to the kind of experiment: Cell-based ELISA assay for measuring extracellular Aβ42 levels. The arrangement: species or system human. (An ELISA detects its analyte on a solid surface through an enzyme-linked reagent.)
Data set [7] concerns plasma and brain Aβ38, Aβ40 and Aβ42 levels. As to the kind of experiment: Pharmacodynamic study using Tg2576 mice. Format: in vivo, female Tg2576 mice. To be noted: 50 mg/kg, oral daily, 14 days. Summed up:
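Dosing was by oral gavage in female Tg2576 mice (5–6 months old, n=12/dose), given the test compound or vehicle (5% NMP/95% PEG300) daily for 14 consecutive days. Mice were killed 4 h after the final dose on day 14, and plasma and brain were harvested. Aβ38, Aβ40 and Aβ42 were measured by Meso Scale multiplex assay, and results were expressed as mean ± SEM with ANOVA.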

Where [8] appears, read: male, CD-1, mouse, plasma, iv, 1 mg/kg.

The values that follow come from PMC7917164 (Bioorganic & medicinal chemistry, 2020).

Marks after values point to notes of the source that are not given here.

As a reminder, the half-life is how long it takes for the measured level to halve.

With `CCn1nc2c(c1Nc1nc(-c3ccc(-n4cnc(C)c4)c(OC)n3)cs1)CCCC2` [Compound 22d, N-(2-ethyl-4,5,6,7-tetrahydro-2H-indazol-3-yl)-4-(6-methoxy-5-(4-methyl-1H-imidazol-1-yl)pyridin-2-yl)thiazol-2-amine], the “Notch processing (NΔE to NICD)” value in data set [1] is on record as “did not inhibit”. The “Clearance as share of mouse hepatic blood flow” value in data set [2] (iv, male CD-1 mice, hepatic blood flow ~90 mL/min/kg) is “approximately 40%”. In addition, in data set [2], the “Fraction of oral dose absorbed” value is listed as ~90% and the “Share of absorbed dose metabolized during the first-pass” value is listed as “approximately 40%”. Besides, the “Kin. Aq. Sol.” value in data set [3] is reported as 4.5* μM. Further, in data set [4], the Aβ38 levels result was “potentiated”, the Aβ40 levels entry is given as “suppressed”, the Aβ42 levels entry was “suppressed” and the “total levels of Aβ” value is recorded as “no change”.
As to `COc1nc(-c2csc(Nc3c4c(nn3CCF)CCCC4)n2)ccc1-n1cnc(C)c1` [Compound 46, N-(2-(2-fluoroethyl)-4,5,6,7-tetrahydro-2H-indazol-3-yl)-4-(6-methoxy-5-(4-methyl-1H-imidazol-1-yl)pyridin-2-yl)thiazol-2-amine], in data set [5], the “Effect on plasma Aβ42 and Aβ40” value is “plateau between 50 and 100 mg/kg”; the “Effect on Aβ38 levels” value is reported as “reduced”. In addition, the clearance at 24 h in data set [2] (setting [8]) is 57.8 mL/min/kg. Also, in data set [2], the “Fraction of oral dose absorbed” value is given as “nearly complete” and the “Share of absorbed dose metabolized during the first-pass” value is “approximately 60%”. The “Parent Aβ42 IC50” value in data set [6] was determined as 110 nM.
Turning to `CCn1nc2c(c1Nc1nc(-c3ccc(-n4cnc(C)c4)c(OC)n3)cs1)CCC2` [Compound 64, N-(2-ethyl-2,4,5,6-tetrahydrocyclopenta[c]pyrazol-3-yl)-4-(6-methoxy-5-(4-methyl-1H-imidazol-1-yl)pyridin-2-yl)thiazol-2-amine], in data set [5], the “Effect on plasma Aβ42 and Aβ40” value is “dose-dependent reduction”; the “Effect on Aβ38 levels” value is “reduced”. Moreover, in data set [2] (setting [8]), the clearance at 24 h was 43.5 mL/min/kg and the half-life was 42 min. Further, the “Fraction of oral dose absorbed” value in data set [2] is “greater than 80%”. In data set [6], the “Parent Aβ42 IC50” value was 41 nM. Moreover, in data set [7], the “Effect on plasma Aβ38 levels” value is “potentiating”; the “Effect on plasma Aβ42 and Aβ40 levels” value was “decreased”.
As for `C[C@H](NC(=O)Cc1cc(F)cc(F)c1)C(=O)N[C@H](C(=O)OC(C)(C)C)c1ccccc1` [DAPT, reference compound], the “Notch processing (NΔE to NICD)” value in data set [1] is on record as “significantly inhibits”.
